From PMC8114186 (ChemMedChem, 2020)
Read-outs that look alike come from different tables or passages of the source. Marks after values point to notes of the source that are not given here.

What was measured:
[1] = test system: E. coli MG1655 expressing NDM-1; format: cell-based
[2] = test system: E. coli UTI89 expressing NDM-1; format: cell-based
NDM-1 = NDM-1 (Klebsiella pneumoniae, UniProt C7C422); experiment: In vitro inhibition of NDM-1-catalyzed turnover of nitrocefin; format: biochemical
In short: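 Purified NDM-1 enzyme, identity and purity confirmed by ESI-MS. Test compound serially diluted in 50 mM HEPES, pH 7.2, and preincubated with 1 nM NDM-1 for 10 min at rt. Nitrocefin (20 µM) then added; absorbance at 492 nm followed over 30 min at rt. Slopes normalized to each compound's maximum slope, plotted against log concentration; IC50 and confidence intervals from curve fit.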

[3] = E. coli MG1655, 100 μM compound

NDM-1, sequence (C7C422 29-270, looked up, species assumed): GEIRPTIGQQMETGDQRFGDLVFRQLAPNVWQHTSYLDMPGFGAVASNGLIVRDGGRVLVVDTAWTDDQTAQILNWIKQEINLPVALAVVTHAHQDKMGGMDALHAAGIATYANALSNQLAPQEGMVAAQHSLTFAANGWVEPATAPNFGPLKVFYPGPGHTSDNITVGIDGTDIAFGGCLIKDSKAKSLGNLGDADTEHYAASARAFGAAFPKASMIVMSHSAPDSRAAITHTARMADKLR

Compound: O=C(O)c1cccc2oc(-c3ccc4cc(OCc5ccccc5)ccc4c3O)nc12 [Compound 9, 2-(6-benzyloxy-1-hydroxynaphthalen-2-yl)benzoxazole-4-carboxylic acid]
- Reduction of the MIC of meropenem ([1]; E. coli MG1655, 25 μM compound): at least 4 fold
- Decrease of the MIC of meropenem [1, 3]: at least 16 fold
- Antibacterial activity of compound on its own ([1]; E. coli MG1655, 200 μM, no meropenem): did not show any antibacterial activity
- Meropenem MIC ([1]; E. coli MG1655, meropenem + 25 μM compound): 16 µg/mL
- Meropenem MIC ([1]; E. coli MG1655, meropenem + 50 μM compound): 1–4^[a] μg/mL
- Meropenem MIC ([1]; E. coli MG1655, meropenem + 200 μM compound): ≤0.5 µg/mL
- Reduction of the MIC of meropenem ([2]; E. coli UTI89, 25 μM compound): at least 4 fold
- Decrease of the MIC of meropenem ([2]; E. coli UTI89, 100 μM compound): at least 16 fold
- Antibacterial activity of compound on its own ([2]; E. coli UTI89, 200 μM, no meropenem): did not show any antibacterial activity
- Meropenem MIC ([2]; E. coli UTI89, meropenem + 25 μM compound): 4–8^[a] μg/mL
- Meropenem MIC ([2]; E. coli UTI89, meropenem + 50 μM compound): ≤0.5 µg/mL
- Meropenem MIC ([2]; E. coli UTI89, meropenem + 200 μM compound): ≤0.5 µg/mL

Compound: O=C(O)c1cccc2oc(-c3c(O)ccc4ccccc34)nc12 [Compound 7, 2-(2-hydroxynaphthalen-1-yl)benzoxazole-4-carboxylic acid]
- Restoration of meropenem susceptibility [1, 3]: failed to restore meropenem susceptibility
- Meropenem MIC ([1]; E. coli MG1655, meropenem + 100 μM compound): 64 µg/mL
- Restoration of meropenem susceptibility ([2]; E. coli UTI89, 100 μM compound): failed to restore meropenem susceptibility
- Meropenem MIC ([2]; E. coli UTI89, meropenem + 100 μM compound): 64 µg/mL
- IC50 (NDM-1): 8.5 µM

Compound: O=C(O)c1cccc2oc(-c3cc4ccccc4cc3O)nc12 [Compound 6, 2-(3-hydroxynaphthalen-2-yl)benzoxazole-4-carboxylic acid]
- IC50 (NDM-1): 9.8 µM

Compound: O=C(O)c1cccc2oc(-c3ccc4c(OCc5ccccc5)cccc4c3O)nc12 [Compound 10, 2-(5-benzyloxy-1-hydroxynaphthalen-2-yl)benzoxazole-4-carboxylic acid]
- IC50 (NDM-1): > 40 µM
- Inhibitory activity against NDM-1 (in words) (NDM-1): lack of inhibitory activity

Compound: C[C@@H](O)[C@H]1C(=O)N2C(C(=O)O)=C(S[C@@H]3CN[C@H](C(=O)N(C)C)C3)[C@H](C)[C@H]12 [Meropenem, reference compound]
- Meropenem MIC ([1]; E. coli MG1655, meropenem alone): 64 µg/mL
- Meropenem MIC ([2]; E. coli UTI89, meropenem alone): >64 µg/mL
- MIC ([2]; Escherichia coli, read-out: Meropenem MIC, E. coli UTI89, meropenem alone): ≥ 64 µg/mL

Compound: O=C(O)c1cccc2oc(-c3ccc4ccccc4c3O)nc12 [Compound 5, 2-(1-hydroxynaphthalen-2-yl)benzoxazole-4-carboxylic acid]
- Decrease of the MIC of meropenem [1, 3]: at least 16 fold
- Decrease of the MIC of meropenem ([2]; E. coli UTI89, 100 μM compound): at least 16 fold
- IC50 (NDM-1): 0.74 µM

Compound: O=C(O)c1cccc2oc(-c3ccc4ccc(OCc5ccccc5)cc4c3O)nc12 [Compound 8, 2-(7-benzyloxy-1-hydroxynaphthalen-2-yl)benzoxazole-4-carboxylic acid]
- Decrease of the MIC of meropenem [1, 3]: at least 16 fold
- Decrease of the MIC of meropenem ([2]; E. coli UTI89, 100 μM compound): at least 16 fold
- IC50 (NDM-1): 2.3 µM
